# Data reported in ChEMBL document CHEMBL1641493, “Discovery of fused 5,6-bicyclic heterocycles as γ-secretase modulators” (Bioorg Med Chem Lett, 2011).
# Activity calls are given as the source filed them. No cut-off for these calls is given here.
# Tests used:
# [1] = molecular target: Gamma-secretase; assay: Inhibition of gamma secretase-mediated amyloid beta42 production in HEK293 cells by sandwich immunoassay; assay type: cell-based, Homo sapiens
# Method in brief: (§1)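 HEK293 cells stably transfected with APPsw-lon (pcDNA3.1) treated with compound for 5 h. Aβ in the conditioned medium measured by MSD electrochemiluminescent sandwich immunoassay, using TAG-G2-11/biotin-4G8 for Aβ42 and TAG-W02/biotin-4G8 for total Aβ. IC50 values derived for each, and the ratio taken as total Aβ IC50 over Aβ42 IC50.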
# [2] = molecular target: Gamma-secretase (Homo sapiens) (UniProt Q96BI3+Q9NZ42+Q8WW43+P49768+Q92542+P49810); assay: Selectivity ratio of IC50 for gamma secretase-mediated total amyloid beta production to IC50 for gamma secretase-mediated amyloid beta42 production in HEK293 cells; assay type: cell-based; method in brief: as §1
# [3] = system: Rattus norvegicus; assay: Antialzheimer activity in CD rat assessed as decrease in amyloid beta42 level in CSF at 30 mg/kg, po after 3 hrs; assay type: functional
# Method in brief: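 Male CD rats (~100 g) given a single oral dose of 30 mg/kg formulated in 20% hydroxypropyl β-cyclodextrin. CSF sampled 3 h after dosing, stored at -80 °C, and CSF Aβ42 quantified with AlphaLISA amyloid assay kits. Effect expressed as % change in Aβ42.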
# [4] = system: Rattus norvegicus; assay: Antialzheimer activity in CD rat assessed as decrease in amyloid beta42 level in brain at 30 mg/kg, po after 3 hrs; assay type: functional
# Method in brief: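 Male CD rats (~100 g) dosed orally at 30 mg/kg in 20% hydroxypropyl β-cyclodextrin, brains taken 3 h later and frozen on dry ice. Half cortex homogenized and extracted in 5 M guanidine-HCl/50 mM Tris-HCl pH 8, sonicated, and cleaned up by solid-phase extraction. Eluate dried and resuspended in PBS/0.5% Tween 20, then Aβ42 read by AlphaLISA. Result given as % change.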
IC50 [1] [nM],Ratio IC50 [2],SMILES,further results
156,128,CCC(c1ccc(F)cc1)N1CCCn2c(-c3ccc(-n4cnc(C)c4)c(OC)c3)nnc21 (stereo not drawn),
509,39,COc1cc(-c2nnc3n2CCCN3C(C)c2ccc(F)cc2)ccc1-n1cnc(C)c1 (stereo not drawn),
448,29,COc1cc(-c2noc3c2CCCN3[C@@H](C)c2ccc(F)cc2)ccc1-n1cnc(C)c1,
440,46,COc1cc(-c2onc3c2CCCN3Cc2cc(F)cc(F)c2)ccc1-n1cnc(C)c1,
1390,14,COc1cc(-c2noc3c2CCCN3[C@H](C)c2ccc(F)cc2)ccc1-n1cnc(C)c1,
875,17,CC[C@@H](c1ccc(F)cc1)N1CCCc2c(-c3ccc(-n4cnc(C)c4)c(OC)c3)noc21,
537,37,COc1cc(-c2onc3c2CCCN3[C@@H](C)c2ccccc2)ccc1-n1cnc(C)c1,
465,38,COc1cc(-c2onc3c2CCCN3[C@@H](C)c2ccc(F)cc2)ccc1-n1cnc(C)c1,
164,46,COc1cc(-c2n[nH]c3c2CCCN3C(C)c2ccc(F)cc2)ccc1-n1cnc(C)c1 (stereo not drawn),
356,48,COc1cc(-c2onc3c2CCCN3Cc2ccc(F)cc2)ccc1-n1cnc(C)c1,inhibition [3]: inactive; inhibition [4]: inactive
935,21,COc1cc(-c2noc3c2CCCN3[C@@H](C)c2cc(F)cc(F)c2)ccc1-n1cnc(C)c1,

# Further lines, the molecule ahead of its results:
SMILES,IC50 [1] [nM],Ratio IC50 [2],further results
CCC(c1cc(F)c(F)c(F)c1)N1CCCc2c(-c3ccc(-n4cnc(C)c4)c(OC)c3)n[nH]c21 (stereo not drawn),201,99,
COc1cc(-c2nnc3n2CCCN3C(c2ccccc2)C2CC2)ccc1-n1cnc(C)c1 (stereo not drawn),20000,1,
COc1cc(-c2nnc3n2CCCN3C(c2ccc(F)cc2)C2CC2)ccc1-n1cnc(C)c1 (stereo not drawn),16400,1,
CC[C@H](c1cc(F)c(F)c(F)c1)N1CCCc2c(-c3ccc(-n4cnc(C)c4)c(OC)c3)n[nH]c21,209,96,
COc1cc(-c2nnc3n2CCCN3C(=O)C(C)c2ccc(F)cc2)ccc1-n1cnc(C)c1 (stereo not drawn),485,41,
COc1cc(-c2nnc3n2CCCN3C(C)c2c(F)cc(F)cc2F)ccc1-n1cnc(C)c1 (stereo not drawn),342,58,
COc1cc(/C=C2\CCCN([C@@H](C)c3ccc(F)cc3)C2=O)ccc1-n1cnc(C)c1,,,inhibition in vivo at 30 mg/kg [3]: 55%; inhibition in vivo at 30 mg/kg [4]: 44%
COc1cc(-c2nnc3n2CCCN3C(=O)Cc2ccc(F)cc2)ccc1-n1cnc(C)c1,1920,10,
CCCCC(=O)N1CCCn2c(-c3ccc(-n4cnc(C)c4)c(OC)c3)nnc21,2070,10,
COc1cc(-c2nnc3n2CCCN3S(=O)(=O)c2ccc(F)cc2)ccc1-n1cnc(C)c1,2210,9,
COc1cc(-c2nnc3n2CCCN3C(=O)N2CCOCC2)ccc1-n1cnc(C)c1,20000,1,
COc1cc(-c2noc3c2CCCN3[C@@H](C)c2cc(F)c(F)c(F)c2)ccc1-n1cnc(C)c1,540,37,
COc1ccc(CN2CCCn3c(-c4ccc(-n5cnc(C)c5)c(OC)c4)nnc32)cc1,1410,14,
COc1cc(-c2nnc3n2CCCN3Cc2ccc(F)c(F)c2)ccc1-n1cnc(C)c1,552,36,
COc1cc(-c2nnc3n2CCCN3C(C)c2cc(F)c(F)c(F)c2)ccc1-n1cnc(C)c1 (stereo not drawn),116,165,
COc1cc(-c2nnc3n2CCCN3C(=O)c2ccc(F)cc2)ccc1-n1cnc(C)c1,19300,1,
COc1cc(-c2nnc3n2CCCN3Cc2ccc(F)cc2)ccc1-n1cnc(C)c1,649,31,
COc1cc(-c2nnc3n2CCCN3CCc2ccc(F)cc2)ccc1-n1cnc(C)c1,619,32,
COc1cc(-c2nnc3n2CCCN3Cc2ccc(C#N)cc2)ccc1-n1cnc(C)c1,2530,3,
COc1cc(-c2nnc3n2CCCN3Cc2ccc(Cl)c(Cl)c2)ccc1-n1cnc(C)c1,126,159,
CCCCCN1CCCn2c(-c3ccc(-n4cnc(C)c4)c(OC)c3)nnc21,1410,14,
CCCC(c1ccc(F)cc1)N1CCCn2c(-c3ccc(-n4cnc(C)c4)c(OC)c3)nnc21 (stereo not drawn),145,138,
CC[C@@H](c1cc(F)c(F)c(F)c1)N1CCCc2c(-c3ccc(-n4cnc(C)c4)c(OC)c3)n[nH]c21,122,164,inhibition in vivo at 30 mg/kg [3]: 26%
COc1cc(-c2nnc3n2CCCN3)ccc1-n1cnc(C)c1,20000,1,
